Test: Toxicity liver stage against HepG2, at 10uM
Type: cell-based
Design: test concentration 10 uM, cell line HepG2-A16-CD81EGFP
Conditions: human, HepG2-A16-CD81EGFP cells; read-out: INHIBITION
In short: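 Uninfected HepG2-A16-CD81EGFP cells, 3 × 10^3 per well, 1536-well, plated on prespotted compound at 10 μM final, parasite-free screening media added to match infected plates; puromycin 10 μM positive, DMSO 0.5% negative; run in parallel with 48 h PbLuc assay at 37 °C, 5% CO2; viability by CellTiter-Glo luminescence, normalized to controls.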

Row | Structure (SMILES) | cytotoxicity at 10 µM [%]
1 | CNc1ncc(CN(C)C(=O)c2cccc(CC3CCNCC3)c2)cn1 | -19.7
2 | COc1cccc(Cn2[nH]c(C)c3c(NC(=O)C(C)OC)nnc2-3)c1 (configuration not stated) | -2.03
3 | Cn1cnnc1CC1CCN(Cc2c(Cl)cncc2Cl)CC1 | -9.42
4 | NC(=O)N1C[C@H](NC(=O)c2cscn2)[C@@H]2OCCC[C@@H]21 | -99
5 | Cc1cc(CN2CC[C@H]3[C@H]2CCN3C)oc1C | -0.655
6 | CN(C)C(C(=O)N1CC(Oc2ccccc2F)C1)c1ccc(F)cc1 (configuration not stated) | 1.28
7 | O=C(NCCCn1cccn1)C1(c2ccc(F)cc2)CC1 | -6.13
8 | CCS(=O)(=O)CCNc1nc(C2CCCC2)nc2c1cnn2C | 9.35
9 | CN1CCC(c2nnc(CN3CCCC3)n2C2CC2)CC1 | -11.4
10 | O[C@@H]1CC(CNCc2cccc(Cl)c2)(COc2cnccn2)C[C@@H]1O (some centres not stated) | -3.58
11 | COCc1noc(-c2ccc(N3CCCC3c3ccc(F)cc3)nc2)n1 (configuration not stated) | 5.79
12 | CC(C)CC(NCc1ccsc1)c1ccccn1 (configuration not stated) | -2.56
13 | CC(=O)NCCNC(=O)c1cnc(-c2ccc(C)cc2C)s1 | -7.95
14 | COCCNc1ccccc1CNC(=O)C1CCCOC1 (configuration not stated) | -8.3
15 | Cn1cc(NC(=O)c2cccc(C(F)(F)F)c2)c(=O)n(C)c1=O | 0.49
16 | Oc1ccc([C@H]2Oc3cc(O)cc(O)c3C[C@@H]2O)cc1 | 4.94
17 | Cn1cc(CNc2ccc(CCN3CCC(C(N)=O)CC3)cc2)cn1 | -6.21
18 | Cc1nc(N2CCC(CN3CCCC3)CC2)c2cnn(C)c2n1 | 8.39
19 | Cc1nnc(SCc2cccc(F)c2)n1CC(N)=O | -6.58
20 | NC(=O)C1CCN(C(=O)C2SCCc3sccc32)CC1 (configuration not stated) | -6.02
21 | CN1CCC(c2nnc(CN3CCOCC3)n2C)CC1 | -1.16
22 | CCC(C)N(Cc1cccnc1)C(=O)c1ccc(NS(=O)(=O)CC)cc1 (configuration not stated) | 7.1
23 | CCc1nc(NC2CCCN(C(=O)c3cccs3)C2)c2cnn(C)c2n1 (configuration not stated) | 13.9

Row | Structure (SMILES) | cytotoxicity at 10 µM [%]
24 | Cn1ccnc1SCC(=O)NCCC1CCCO1 (configuration not stated) | -2.49
25 | Cc1nn(C)cc1C(C)Nc1ncc(C(N)=O)cc1Cl (configuration not stated) | 3.68
26 | Cc1cc(C2CCCN(Cc3cccnc3)C2)n[nH]1 (configuration not stated) | 9
27 | CC1CCCN1C1CCN(C(=O)c2cccc(F)c2)CC1 (configuration not stated) | 5.93
28 | Cc1csc(CN(C)CCCOc2cccc(C#N)c2)n1 | -7.03
29 | COC(=O)C1CCN(CC2(c3ccc(C)cn3)CCNCC2)CC1 | -0.471
30 | CN(Cc1nc2ccccc2n1C)C(=O)CCc1cscn1 | -159
31 | CC(=O)NCc1cc2n(n1)CCN(Cc1cccc(Cl)c1Cl)C2 | -12.8
32 | CS(=O)(=O)c1ccc(-c2cnc(C3CCCN3)cn2)cc1 (configuration not stated) | -1.71
33 | CCn1cnnc1C1CCN(C(=O)c2cccc(N(C)C)c2)CC1 | 1.54
34 | Cn1nc(COCC2CC2)c2c1CCN(Cc1ccco1)C2 | -1.77
35 | CN(Cc1ccc(C#N)cc1)C(=O)c1ccn(C)c(=O)c1 | -2.81
36 | c1coc(CN2C[C@@H]3OCCN(CCN4CCCC4)[C@@H]3C2)c1 | -1.52
37 | COc1cc(Br)c(CNC(C)c2nnc3n2CCC3)cc1OC (configuration not stated) | -43.2
38 | Cc1noc(C)c1CNCC1(COc2cccnc2)C[C@@H](O)[C@@H](O)C1 (some centres not stated) | -2.36
39 | Cc1cccc(C(=O)N2C[C@@H]3OCCN(c4ncccn4)[C@@H]3C2)n1 | 0.523
40 | O=C(NCCc1ccccn1)C1(n2cnnn2)CCCCC1 | 0.801
41 | Cc1cccc(CN2CCc3ncnc(NC4CCC4)c3CC2)n1 | -152
42 | Cc1ncccc1C(=O)NC1(c2cccc(F)c2)CCOCC1 | 10.3
43 | CN(Cc1nnc(-c2ccco2)o1)C(C(N)=O)c1cccc(F)c1 (configuration not stated) | 16.7
44 | COCC1CN(C(=O)CNC(C)=O)Cc2ncnn2C1 (configuration not stated) | -12.4
45 | Cc1nc(C)n(CC2CCCN2Cc2cscn2)n1 (configuration not stated) | -2.05
46 | CCc1cnc(CN2CCC(N(Cc3noc(CC)n3)C(C)=O)C2)o1 (configuration not stated) | -4.17

Row | Structure (SMILES) | cytotoxicity at 10 µM [%]
47 | Cc1nc(C(C)C)ncc1C(=O)N1CCc2c(nc(N(C)C)[nH]c2=O)C1 | 14.3
48 | O=C(NCCc1nnc2n1CCC2)NC1(c2cccc(F)c2)CC1 | 3.07
49 | Cn1cccc1C(=O)N1CCCC1c1ccc(CN2CCOCC2)cn1 (configuration not stated) | 1.43
50 | CCN1CC(C)(C)CN(C(=O)CCc2ccccc2)CC1=O | 0.305
51 | O=C(c1cccs1)N1CCCC(c2cc(C(F)F)n3ncnc3n2)C1 (configuration not stated) | -23.4
52 | CCc1nc(N)nc(NCCC(=O)NC2CCCCC2)c1C | -38.9
53 | Cc1cc(C)c(CNC(=O)NCC(O)COc2ccccc2)c(=O)[nH]1 (configuration not stated) | -5.75
54 | Cn1cnc2c1CCN(CC(=O)N(Cc1ccccc1F)C1CC1)C2 | 4.91
55 | CN1CCN(c2ccc(NC(=O)c3cccs3)c(C(F)(F)F)c2)CC1 | 3.94
56 | CN(C)S(=O)(=O)c1ccc(CN2CCCC2c2ccsc2)o1 (configuration not stated) | -8.72
57 | COCCC1(CO)CCCN(C(=O)c2cccnc2O)C1 (configuration not stated) | -50.7
58 | Cc1n[nH]c(SCC(=O)NC(c2ccccn2)C(C)C)n1 (configuration not stated) | -2.62
59 | CN1CCC(NC(=O)Nc2ccc(Br)c(F)c2)C1=O (configuration not stated) | -147
60 | Cc1ccc(-c2cn3c(n2)CO[C@@H](CNCc2cccnc2)C3)cc1 | -105
61 | O=C(c1cnc(NCCC2CCCO2)c(Cl)c1)N1CCCCC1 (configuration not stated) | -2.01
62 | O=C(CN1CCN(CCO)CC1)NCCc1c(F)cccc1F | -9.83
63 | CC1c2ncc(Cn3cncn3)n2CCN1C(=O)c1ccsc1 (configuration not stated) | -0.551
64 | CS(=O)(=O)CCCNC1CCCN(Cc2noc(C3CC3)n2)C1 (configuration not stated) | 1.15
65 | Cc1csc(N2CCN(CC(=O)Nc3ccncc3)CC2C)n1 (configuration not stated) | 29.3
66 | CN1C(=O)C(c2ccccc2)CC12CCN(CCN1CCCC1=O)CC2 (configuration not stated) | -14.6
67 | CCc1cnc(N2CC[C@H]3[C@@H]2CCC(=O)N3c2ccccc2)nc1 | -6.18
68 | COCC(=O)N1CCCC1c1cccc(Nc2ncc(C)s2)n1 (configuration not stated) | -17
69 | Cc1noc([C@@H]2C[C@@H]3CCN(c4nnc(C)s4)C[C@H]3O2)n1 | 5.35

Row | Structure (SMILES) | cytotoxicity at 10 µM [%]
70 | Cc1csc(CNC(=O)NCC(O)c2ccc(F)c(F)c2)n1 (configuration not stated) | 2.51
71 | Cn1cc(CNCCOc2ccc(F)c(F)c2)c(-c2cccnc2)n1 | -2.53
72 | CCc1nccn1C1CCCN(C(=O)CCCNc2ncccn2)C1 (configuration not stated) | -1.3
73 | CN(Cc1cn2c(n1)CN(CC1CC1)CC2)Cc1ccco1 | 1.39
74 | O=C(c1ccccc1Cl)N1CC[C@H](O)[C@@H](N2CCOCC2)CC1 | -4.91
75 | O=C(N1CCC(Oc2ccncc2)C1)C1(c2ccccc2F)CC1 (configuration not stated) | -10.4
76 | O=C(CCC(=O)NCc1cccc(Br)c1)NCCN1CCCC1 | 10
77 | CCCOc1ccccc1CN[C@@H]1CCC[C@H]1Cc1cc(C)no1 | -6.86
78 | O=C(Nc1ccc(F)c(Br)c1)N1CCCC1 | 2.32
79 | CCc1[nH]c2c(CNc3nccc(N)n3)cc(F)cc2c1C | -8.36
80 | COC[C@@H]1CCC[C@@]12CN(Cc1ccc(C)s1)CCO2 | 6.76
81 | Cc1cc(=O)n2ncnc2n1CC(O)c1ccccc1Cl (configuration not stated) | 1.67
82 | CC(CCc1ccccc1)NC(=O)CN1CCOCC1 (configuration not stated) | 4.17
83 | O=C(NCC1OCCc2cn(CC3CCOCC3)nc21)c1ccncc1 (configuration not stated) | -78
84 | Cc1cc(C(=O)N(C)CCCn2cccn2)nc(N)n1 | -7.04
85 | CNC(=O)CCc1cc(C2CCNCC2)nc(C)n1 | -6.41
86 | CCOCc1nc2c(c(NCc3cc(C)on3)n1)CCN(C(C)=O)CC2 | 2.24
87 | CC(=O)NCCc1cc(N2CCN(C(C)=O)CC2)nc(C2CC2)n1 | 2.24
88 | OC1CCN(c2ccnc(NCCc3ccccc3Cl)n2)CC1 | 16.5
89 | O=C(NCc1ccccn1)NCC(c1ccco1)N1CCCCC1 (configuration not stated) | -2.93
90 | CCn1c(-c2ccccc2)nn(CC(=O)NCCc2ccc(C)o2)c1=O | -0.545
91 | CNc1nc(C(=O)N2CCCn3nc(C(=O)N4CCCC4)cc3C2)cs1 | 4.57
92 | Cc1cnn(CC2CCCN2CC(=O)N(C)CCC#N)c1 (configuration not stated) | 7

Row | Structure (SMILES) | cytotoxicity at 10 µM [%]
93 | O=S(=O)(C1CC1)N1Cc2nccn2CC(Cn2cncn2)C1 (configuration not stated) | 1.02
94 | c1ccc(-c2nc(CCNCc3ccncc3)co2)cc1 | 6.07
95 | COCC(=O)N1CC[C@@H]2O[C@H](COCc3ccncc3)CC[C@@H]21 | 2.6
96 | CC(CNS(N)(=O)=O)c1ccc(F)c(F)c1 (configuration not stated) | -12.1
97 | COc1ccnc(N2CCN(C(=O)c3cc(C4CC4)[nH]n3)CC2)n1 | 6.85
98 | CC(=O)c1ccc(OCC(C)O)cc1O (configuration not stated) | -8.02
99 | Cc1nc(CN2C(=O)CC[C@@H]3[C@H]2CCN3C(=O)NC2CC2)cs1 | 9.37
100 | CCOCCN1CCC(c2cnccn2)CC1 | 5.8
101 | O=C(CC1CC1)N[C@@H]1CN(C(=O)c2ccsc2)C[C@@H]2CCCO[C@@H]21 | -109
102 | CN(C)C(C(=O)NCC1(O)CCCCC1)c1cccc(F)c1 (configuration not stated) | -2.07
103 | CCN(c1ccc(C(=O)N2CCC(C)CC2)cc1)S(=O)(=O)CC | 7.36
104 | O=C(NCCNc1ccc(C(F)(F)F)cn1)c1ccc(F)cc1Cl | -7.65
105 | CC(Cn1ccnc1)NC(=O)NCCNC(=O)C(C)C (configuration not stated) | -3.51
106 | O=c1c2ccccc2nc2n1CCC2O (configuration not stated) | 7.68
107 | O=C(NCCn1ccnc1)NCC(c1ccco1)N1CCCC1 (configuration not stated) | 2.01
108 | CO[C@@H]1CN(c2ccccc2)S(=O)(=O)[C@@]12CCN(C(=O)N(C)C)C2 | 10.1
109 | CCc1cc(CN(C)C(=O)CN2CC(Cc3ccccc3)CC2=O)on1 (configuration not stated) | -0.28
110 | Nc1nc(CN2CCOC(Cn3cccn3)C2)nc2ccccc12 (configuration not stated) | -20.4
111 | Cc1c[nH]c(C2CCCN(Cc3ccccc3C(=O)O)C2)n1 (configuration not stated) | -3.3
112 | CN(C)Cc1ccnc(C2CCCN2Cc2ccc(F)cn2)n1 (configuration not stated) | -17.7

From ChEMBL document CHEMBL4513216, “Probing the Open Global Health Chemical Diversity Library for Multistage-Active Starting Points for Next-Generation Antimalarials” (ACS Infect Dis, 2020)
